In ChEMBL document CHEMBL3351583, “Two-pronged attack: dual inhibition of Plasmodium falciparum M1 and M17 metalloaminopeptidases by a novel series of hydroxamic acid-based inhibitors” (J Med Chem, 2014) one finds Activity, Ki and IC50 data, which are given here for 15 compounds.

A word on the Ki: it is a measure of affinity in units of concentration, obtained from inhibition or displacement. Low values mean tighter binding, high ones weaker binding. As usually defined, the IC50 is the concentration that inhibits the measured activity by half.

SMILES strings stand for the structures.

The test system of one data set is HEK293. Put plainly: Cytotoxicity against HEK293 cells assessed as growth inhibition up to 40 uM after 72 hrs by resazurin based assay. As to conditions: human, hek293, 72 h. The format is cell-based. In short, it runs like this:
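HEK293 in DMEM plus 10% FCS, seeded 2000 cells/well, adhered overnight, then dosed to top final 40 μM, 0.4% DMSO, 72 h at 37 °C, 5% CO₂. Medium replaced with 44 μM resazurin in serum-free DMEM, 4-6 h more, fluorescence 530/595 nm; % growth against 40 μM puromycin and 0.4% DMSO controls; IC50 by variable-slope nonlinear regression.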

The target of another data set is T1, Leucine aminopeptidase (Plasmodium falciparum 3D7, UniProt Q8IL11).
T1 sequence (Q8IL11 whole entry): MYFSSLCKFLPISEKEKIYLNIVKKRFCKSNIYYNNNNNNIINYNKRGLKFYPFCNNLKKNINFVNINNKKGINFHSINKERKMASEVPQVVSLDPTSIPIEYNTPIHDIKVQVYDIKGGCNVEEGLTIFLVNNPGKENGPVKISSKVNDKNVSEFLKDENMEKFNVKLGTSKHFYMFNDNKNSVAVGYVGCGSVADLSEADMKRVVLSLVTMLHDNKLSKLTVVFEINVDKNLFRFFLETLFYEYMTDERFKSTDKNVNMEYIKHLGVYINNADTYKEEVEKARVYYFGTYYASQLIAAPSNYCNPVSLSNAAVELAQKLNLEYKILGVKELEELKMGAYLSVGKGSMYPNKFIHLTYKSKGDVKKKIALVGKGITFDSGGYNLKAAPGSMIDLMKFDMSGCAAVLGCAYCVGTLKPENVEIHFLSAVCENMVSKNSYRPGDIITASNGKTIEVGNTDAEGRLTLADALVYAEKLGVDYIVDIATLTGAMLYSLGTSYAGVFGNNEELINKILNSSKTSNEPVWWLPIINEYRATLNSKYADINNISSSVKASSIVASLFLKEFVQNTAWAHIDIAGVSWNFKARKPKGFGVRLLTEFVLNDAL
Kind of data set: Inhibition of Plasmodium falciparum M17 incubated for 10 mins before H-Leu-NHMec substrate addition by fluorescence assay. Put shortly: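 Recombinant PfA-M17 purified from E. coli by Ni-NTA and gel filtration; 10 min inhibitor preincubation (0-500 μM) in 50 mM Tris pH 8.0, 2 mM CoCl₂, 37 °C, before H-Leu-NHMec at sub-Km level. Fluorescence (355/460 nm) followed to final steady-state velocity; Ki obtained by Dixon plot.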

Another data set has as its target T2, Aminopeptidase N (Plasmodium falciparum FcB1/Columbia, UniProt O96935).
T2 sequence (O96935 whole entry): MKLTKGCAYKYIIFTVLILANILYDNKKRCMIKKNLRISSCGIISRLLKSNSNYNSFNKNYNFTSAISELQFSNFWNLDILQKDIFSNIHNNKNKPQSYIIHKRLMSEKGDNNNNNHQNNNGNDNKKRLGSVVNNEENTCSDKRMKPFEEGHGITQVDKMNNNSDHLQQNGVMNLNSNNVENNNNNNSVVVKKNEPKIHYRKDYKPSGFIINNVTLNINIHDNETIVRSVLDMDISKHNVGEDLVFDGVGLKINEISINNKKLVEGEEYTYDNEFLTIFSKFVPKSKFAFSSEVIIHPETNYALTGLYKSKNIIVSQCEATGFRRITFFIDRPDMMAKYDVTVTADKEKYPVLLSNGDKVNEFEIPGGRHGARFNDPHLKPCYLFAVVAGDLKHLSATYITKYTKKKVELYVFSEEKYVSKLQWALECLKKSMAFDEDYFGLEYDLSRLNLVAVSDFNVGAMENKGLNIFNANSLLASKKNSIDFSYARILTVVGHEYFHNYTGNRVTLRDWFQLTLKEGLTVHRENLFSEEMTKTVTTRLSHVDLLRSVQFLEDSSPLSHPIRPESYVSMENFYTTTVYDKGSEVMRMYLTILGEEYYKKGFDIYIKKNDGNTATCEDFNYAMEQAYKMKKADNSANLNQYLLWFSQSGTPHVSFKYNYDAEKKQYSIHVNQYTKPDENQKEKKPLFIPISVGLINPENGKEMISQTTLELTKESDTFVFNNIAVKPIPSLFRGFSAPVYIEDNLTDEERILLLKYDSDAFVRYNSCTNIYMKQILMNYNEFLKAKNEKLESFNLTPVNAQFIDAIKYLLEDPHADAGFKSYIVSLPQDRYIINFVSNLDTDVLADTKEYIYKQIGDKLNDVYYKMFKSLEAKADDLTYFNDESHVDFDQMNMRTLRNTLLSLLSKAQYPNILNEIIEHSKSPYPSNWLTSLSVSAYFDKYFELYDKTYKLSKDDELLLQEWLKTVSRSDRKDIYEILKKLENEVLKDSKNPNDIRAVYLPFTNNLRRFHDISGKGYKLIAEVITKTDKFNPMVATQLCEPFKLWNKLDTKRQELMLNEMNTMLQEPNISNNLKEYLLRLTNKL
Kind of data set: Inhibition of Plasmodium falciparum M1 incubated for 10 mins before H-Leu-NHMec substrate addition by fluorescence assay. Put shortly:
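Recombinant PfA-M1 (E. coli, Ni-NTA then size exclusion) preincubated with inhibitor (0-500 μM) 10 min in 100 mM Tris pH 8.0 at 37 °C, then H-Leu-NHMec added below Km. NHMec release read at ex 355/em 460 nm to steady-state velocity; Ki from Dixon plots of 1/V against inhibitor concentration.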

A further data set has as its system Plasmodium falciparum. Put plainly: Antimalarial activity against Plasmodium falciparum 3D7 assessed as parasite growth inhibition after 72 hrs by DAPI staining based confocal microscopy. As to conditions: 3D7, 72 h. It is filed as functional, organism-based. In short, it runs like this:
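Sorbitol-synchronised 3D7 rings (2% parasitaemia, 0.3% haematocrit) in RPMI/Hepes/hypoxanthine/AlbuMAX II exposed to three-step log dilutions from 40 μM top, final 0.4% DMSO, 72 h at 37 °C, 5% CO₂. Saponin/Triton X/EDTA buffer with DAPI added, overnight RT, confocal imaging counts parasites; % growth versus 2 μM artemisinin and 0.4% DMSO controls; IC50 by variable-slope nonlinear regression.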

For `CC(C)(C)OC(=O)NC(C(=O)O)c1ccc(-n2cccn2)cc1` (stereo unspecified), the Activity entry in the data set on HEK293 is listed as “Non-toxic”. Further, the Ki on Leucine aminopeptidase was 464000 nM; on Aminopeptidase N, more than 500 µM.

Take `Cl.NC(C(=O)O)c1ccc(-n2cccn2)cc1` (stereo unspecified): the Activity result with HEK293 is listed as “Non-toxic”. Also, the Ki is more than 500000 nM at Leucine aminopeptidase and more than 500 µM at Aminopeptidase N.

With `CC(C)(C)OC(=O)NC(C(=O)NO)c1ccc(-n2cccn2)cc1` (stereo unspecified), the IC50 with Plasmodium falciparum was 783 nM. Besides, in the data set on HEK293, the Activity entry is listed as “Non-toxic”. Also, the Ki on Leucine aminopeptidase amounted to 30 nM; at Aminopeptidase N, 0.8 µM.

`Cl.NC(C(=O)NO)c1ccc(-n2cccn2)cc1` (stereo unspecified): in the data set with HEK293, the Activity entry is recorded as “Non-toxic”. For the same compound, the results for the Ki at Leucine aminopeptidase and at Aminopeptidase N were 86000 nM and 74.5 µM, respectively.

Regarding `CC(=O)NC(C(=O)NO)c1ccc(-n2cccn2)cc1` (stereo unspecified), in the data set on Plasmodium falciparum, the IC50 stood at 619 nM. Moreover, the Activity result with HEK293 is given as “Non-toxic”. Besides, the figures for the Ki at Leucine aminopeptidase and on Aminopeptidase N were 19 nM and 113 µM, respectively.

As for `CCC(=O)NC(C(=O)NO)c1ccc(-n2cccn2)cc1` (stereo unspecified), the IC50 in the data set with Plasmodium falciparum was 455 nM. For the same compound, the Activity entry with HEK293 is “Non-toxic”. Also, the Ki was determined as 16 nM at Leucine aminopeptidase and 41.3 µM on Aminopeptidase N.

Regarding `CC(C)C(=O)NC(C(=O)NO)c1ccc(-n2cccn2)cc1` (stereo unspecified), the IC50 in the data set with Plasmodium falciparum stood at 532 nM. Moreover, the Activity result with HEK293 is on record as “Non-toxic”. Besides, the Ki at Leucine aminopeptidase is 53 nM; at Aminopeptidase N, 12.3 µM.

With `CC(C)(C)C(=O)NC(C(=O)NO)c1ccc(-n2cccn2)cc1` (stereo unspecified), the IC50 with Plasmodium falciparum came out at 227 nM. Besides, the Activity entry with HEK293 is “Non-toxic”. The values for the Ki on Leucine aminopeptidase and on Aminopeptidase N were 28 nM and 0.7 µM, respectively.

As for `CC(C)(C)NC(=O)NC(C(=O)NO)c1ccc(-n2cccn2)cc1` (stereo unspecified), in the data set with Plasmodium falciparum, the IC50 came out at 597 nM. Besides, the Activity entry with HEK293 was “Non-toxic”. For the same compound, the results for the Ki on Leucine aminopeptidase and on Aminopeptidase N were 38 nM and 15.3 µM, respectively.

Regarding `O=C(NC(C(=O)NO)c1ccc(-n2cccn2)cc1)c1ccccc1` (stereo unspecified), in the data set on HEK293, the Activity result is given as “Non-toxic”. In addition, the Ki is 154 nM on Leucine aminopeptidase and 23 µM on Aminopeptidase N.

On to `O=C(NC(C(=O)NO)c1ccc(-n2cccn2)cc1)c1ccccc1F` (stereo unspecified), for which, in the data set on Plasmodium falciparum, the IC50 was found to be 351 nM. Further, in the data set on HEK293, the Activity entry is on record as “Non-toxic”. Also, the Ki at Leucine aminopeptidase was determined as 8 nM; at Aminopeptidase N it was 1.9 µM.

As for `O=C(NC(C(=O)NO)c1ccc(-n2cccn2)cc1)c1cccc(F)c1` (stereo unspecified), in the data set on Plasmodium falciparum, the IC50 was 429 nM. For the same compound, the Activity entry with HEK293 is recorded as “Non-toxic”. Further, the Ki at Leucine aminopeptidase was 35 nM; on Aminopeptidase N, 4 µM.

As for `O=C(NC(C(=O)NO)c1ccc(-n2cccn2)cc1)c1ccc(F)cc1` (stereo unspecified), the IC50 in the data set on Plasmodium falciparum was determined as 703 nM. Moreover, the Activity entry with HEK293 was “Non-toxic”. In addition, the Ki at Leucine aminopeptidase stood at 12 nM; at Aminopeptidase N, 11.2 µM.

For `Nc1cccc(C(=O)NC(C(=O)NO)c2ccc(-n3cccn3)cc2)c1` (stereo unspecified), the IC50 in the data set on Plasmodium falciparum came out at 233 nM. In the data set on HEK293, the Activity result was “Non-toxic”. In addition, the Ki at Leucine aminopeptidase was found to be 14 nM; on Aminopeptidase N, 5.5 µM.

With `Nc1ccc(C(=O)NC(C(=O)NO)c2ccc(-n3cccn3)cc2)cc1` (stereo unspecified), the IC50 in the data set with Plasmodium falciparum amounted to 228 nM. For the same compound, in the data set with HEK293, the Activity entry is reported as “Non-toxic”. The Ki on Leucine aminopeptidase was determined as 11 nM; at Aminopeptidase N, 7.4 µM.
